ChEMBL document CHEMBL5108036, “A concise SAR-analysis of antimicrobial cationic amphipathic barbiturates for an improved activity-toxicity profile” (Eur J Med Chem, 2022)

Experiments:
Staphylococcus aureus = test: Antibacterial activity against Staphylococcus aureus ATCC 9144 incubated for 48 hrs and measured by broth microdilution assay; format: functional
Method in brief: (§1)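 MICs in µg/mL were measured against the reference strains S. aureus ATCC 9144, B. subtilis 168, E. coli ATCC 25922 and P. aeruginosa ATCC 27853. Compounds were tested as di-TFA salts.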

Bacillus subtilis = test: Antibacterial activity against Bacillus subtilis 168 incubated for 48 hrs and measured by broth microdilution assay; format: functional; method in brief: as §1
Escherichia coli = test: Antibacterial activity against Escherichia coli ATCC 25922 incubated for 48 hrs and measured by broth microdilution assay; format: functional; method in brief: as §1
Pseudomonas aeruginosa = test: Antibacterial activity against Pseudomonas aeruginosa ATCC 27853 incubated for 48 hrs and measured by broth microdilution assay; format: functional; method in brief: as §1
[1] = Hemolytic activity in human RBC measured after 1 hr by microplate reader method; format: toxicity, cell-based, Erythrocyte; settings: human, human red blood cells (erythrocytes)
Method in brief: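 Human red blood cell lysis was used as the cytotoxicity read-out, expressed as EC50 in µg/mL. The highest concentration tested was 500 µM. Compounds were tested as di-TFA salts.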

[2] = Selectivity index, ratio HC50 for hemolytic activity in human RBC to MIC for antibacterial activity against Staphylococcus aureus ATCC 9144; format: toxicity; settings: human red blood cells (erythrocytes)
Method in brief: (§2)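 SI is the ratio of RBC lysis EC50 to MIC for each reference strain.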

[3] = Selectivity index, ratio HC50 for hemolytic activity in human RBC to MIC for antibacterial activity against Bacillus subtilis 168; format: toxicity; settings: human red blood cells (erythrocytes); method in brief: as §2
[4] = Selectivity index, ratio HC50 for hemolytic activity in human RBC to MIC for antibacterial activity against Escherichia coli ATCC 25922; format: toxicity; settings: human red blood cells (erythrocytes); method in brief: as §2
[5] = Selectivity index, ratio HC50 for hemolytic activity in human RBC to MIC for antibacterial activity against Pseudomonas aeruginosa ATCC 27853; format: toxicity; settings: human red blood cells (erythrocytes); method in brief: as §2

SMILES	MIC (Staphylococcus aureus) [µg/mL]	MIC (Bacillus subtilis) [µg/mL]	MIC (Escherichia coli) [µg/mL]	MIC (Pseudomonas aeruginosa) [µg/mL]	EC50 at 1 h [1] [µg/mL]	selectivity ratio [2]	selectivity ratio [3]	selectivity ratio [4]	selectivity ratio [5]
N=C(N)NCCCN1C(=O)N(CCCNC(=N)N)C(=O)C(Cc2ccc(C(F)(F)F)cc2)(Cc2ccc(C(F)(F)F)cc2)C1=O.O=C(O)C(F)(F)F.O=C(O)C(F)(F)F	8	4	128	256	> 435	> 54	> 109		
CC(C)(C)c1ccc(CC2(Cc3cc(Br)cc(Br)c3)C(=O)N(CCCNC(=N)N)C(=O)N(CCCNC(=N)N)C2=O)cc1.O=C(O)C(F)(F)F.O=C(O)C(F)(F)F (stereo not drawn)	1	1	2	16	169	169	169	85	11
O=C([O-])C(F)(F)F.O=C([O-])C(F)(F)F.O=C1N(CCCC[n+]2ccccc2)C(=O)C(Cc2cc(Br)cc(Br)c2)(Cc2cc(Br)cc(Br)c2)C(=O)N1CCCC[n+]1ccccc1	2	4	8	128	> 559	> 280	> 140	> 70	
N=C(N)NCCCCN1C(=O)N(CCCCNC(=N)N)C(=O)C(Cc2cc(Br)cc(Br)c2)(Cc2cc(Br)cc(Br)c2)C1=O.O=C(O)C(F)(F)F.O=C(O)C(F)(F)F	2	2	2	8	62	32	32	32	8
N=C(N)NCCCN1C(=O)N(CCCNC(=N)N)C(=O)C(Cc2ccc3cc(Br)ccc3n2)(Cc2ccc3cc(Br)ccc3n2)C1=O.O=C(O)C(F)(F)F.O=C(O)C(F)(F)F	8	4	64	> 128	> 497	> 62	> 124		
NCCCCN1C(=O)N(CCCCN)C(=O)C(Cc2cc(Br)cc(Br)c2)(Cc2cc(Br)cc(Br)c2)C1=O.O=C(O)C(F)(F)F.O=C(O)C(F)(F)F	4	2	4	8	79	20	40	20	10
C[N+](C)(C)CCCCN1C(=O)N(CCCC[N+](C)(C)C)C(=O)C(Cc2cc(Br)cc(Br)c2)(Cc2cc(Br)cc(Br)c2)C1=O.O=C([O-])C(F)(F)F.O=C([O-])C(F)(F)F	4	8	128	256	> 539	> 135	> 67		
CC(C)(C)c1ccc(CC2(Cc3cc(Br)cc(Br)c3)C(=O)N(CCCCN)C(=O)N(CCCCN)C2=O)cc1.O=C(O)C(F)(F)F.O=C(O)C(F)(F)F	4	4	8	8	82				
N=C(N)N[C@H]1CC[C@@H](N2C(=O)N([C@H]3CC[C@@H](NC(=N)N)CC3)C(=O)C(Cc3cc(Br)cc(Br)c3)(Cc3cc(Br)cc(Br)c3)C2=O)CC1.O=C(O)C(F)(F)F.O=C(O)C(F)(F)F	2	1	4	4	30				
NCCCN1C(=O)N(CCCN)C(=O)C(Cc2ccc(C(F)(F)F)cc2)(Cc2ccc(C(F)(F)F)cc2)C1=O.O=C(O)C(F)(F)F.O=C(O)C(F)(F)F	64	16	64	128	> 393				
NCCCCN1C(=O)N(CCCCN)C(=O)C(Cc2cc(Br)cc(Br)c2)(Cc2ccc3ccccc3n2)C1=O.O=C(O)C(F)(F)F.O=C(O)C(F)(F)F	32	8	128	256	> 444				
NCCCCN1C(=O)N(CCCCN)C(=O)C(Cc2ccc(C(F)(F)F)cc2)(Cc2cc(Br)cc(Br)c2)C1=O.O=C(O)C(F)(F)F.O=C(O)C(F)(F)F	16	8	32	64	342				
NCCCCN1C(=O)N(CCCCN)C(=O)C(Cc2c(Br)cc(Br)cc2Br)(Cc2c(Br)cc(Br)cc2Br)C1=O.O=C(O)C(F)(F)F.O=C(O)C(F)(F)F	2	2	4	4	30				
CCCCCCC1(CCCCCC)C(=O)N(CCCCNC(=N)N)C(=O)N(CCCCNC(=N)N)C1=O.O=C(O)C(F)(F)F.O=C(O)C(F)(F)F	2	2	4	16	143				
N=C(N)NCCN1C(=O)N(CCNC(=N)N)C(=O)C(Cc2cc(Br)cc(Br)c2)(Cc2cc(Br)cc(Br)c2)C1=O.O=C(O)C(F)(F)F.O=C(O)C(F)(F)F	2	2	4	16	164				
NCCCN1C(=O)N(CCCN)C(=O)C(Cc2ccc3cc(Br)ccc3n2)(Cc2ccc3cc(Br)ccc3n2)C1=O.O=C(O)C(F)(F)F.O=C(O)C(F)(F)F	32	8	64	256	> 455				
N=C(N)N[C@H]1C[C@@H](N2C(=O)N([C@H]3C[C@@H](NC(=N)N)C3)C(=O)C(Cc3cc(Br)cc(Br)c3)(Cc3cc(Br)cc(Br)c3)C2=O)C1.O=C(O)C(F)(F)F.O=C(O)C(F)(F)F	2	2	4	8	75				
N=C(N)NCCCCN1C(=O)N(CCCCNC(=N)N)C(=O)C(Cc2ccc(Br)c3ccccc23)(Cc2ccc(Br)c3ccccc23)C1=O.O=C(O)C(F)(F)F.O=C(O)C(F)(F)F	4	4	4	8	36				
N=C(N)NCCCCN1C(=O)N(CCCCNC(=N)N)C(=O)C(Cc2cc(Br)cc(Br)c2)(Cc2ccc3ccccc3n2)C1=O.O=C(O)C(F)(F)F.O=C(O)C(F)(F)F (stereo not drawn)	2	4	32	32	450	225	113		
CC(C)(C)c1ccc(CC2(Cc3cc(Br)cc(Br)c3)C(=O)N(CCCCNC(=N)N)C(=O)N(CCCCNC(=N)N)C2=O)cc1.O=C(O)C(F)(F)F.O=C(O)C(F)(F)F (stereo not drawn)	2	2	2	4	39				
N[C@H]1CC[C@H](N2C(=O)N([C@H]3CC[C@H](N)CC3)C(=O)C(Cc3cc(Br)cc(Br)c3)(Cc3cc(Br)cc(Br)c3)C2=O)CC1.O=C(O)C(F)(F)F.O=C(O)C(F)(F)F	2	2	2	4	16				
N=C(N)NCCCCCCN1C(=O)N(CCCCCCNC(=N)N)C(=O)C(Cc2cc(Br)cc(Br)c2)(Cc2cc(Br)cc(Br)c2)C1=O.O=C(O)C(F)(F)F.O=C(O)C(F)(F)F	4	4	4	32	57				
CC(C)(C)c1ccc(CC2(Cc3cc(Br)cc(Br)c3)C(=O)N(CCCN)C(=O)N(CCCN)C2=O)cc1.O=C(O)C(F)(F)F.O=C(O)C(F)(F)F	4	2	8	8	47				
NCCCCCN1C(=O)N(CCCCCN)C(=O)C(Cc2cc(Br)cc(Br)c2)(Cc2cc(Br)cc(Br)c2)C1=O.O=C(O)C(F)(F)F.O=C(O)C(F)(F)F	4	4	8	8	24				
N=C(N)NCCCCN1C(=O)N(CCCCNC(=N)N)C(=O)C(Cc2cc(Br)cc(Br)c2)(Cc2cc(C(F)(F)F)cc(C(F)(F)F)c2)C1=O.O=C(O)C(F)(F)F.O=C(O)C(F)(F)F (stereo not drawn)	2	2	2	4	36				
N=C(N)NCCCCN1C(=O)N(CCCCNC(=N)N)C(=O)C(Cc2cc(Br)cc(Br)c2)(Cc2ccc(Br)c3ccccc23)C1=O.O=C(O)C(F)(F)F.O=C(O)C(F)(F)F (stereo not drawn)	1	4	4	8	58				
NCCCCN1C(=O)N(CCCCN)C(=O)C(Cc2cc(Br)cc(Br)c2)(Cc2ccc(Br)c3ccccc23)C1=O.O=C(O)C(F)(F)F.O=C(O)C(F)(F)F	4	4	4	8	47				
N[C@H]1C[C@H](N2C(=O)N([C@H]3C[C@H](N)C3)C(=O)C(Cc3cc(Br)cc(Br)c3)(Cc3cc(Br)cc(Br)c3)C2=O)C1.O=C(O)C(F)(F)F.O=C(O)C(F)(F)F	4	4	4	8	93				
NCCCN1C(=O)N(CCCN)C(=O)C(Cc2cc(Br)cc(Br)c2)(Cc2cc(Br)cc(Br)c2)C1=O.O=C(O)C(F)(F)F.O=C(O)C(F)(F)F	4	4	8	8	99				
